Assay results: ChEMBL document CHEMBL2440047, “Design, synthesis, and structure-activity relationships of azolylmethylpyrroloquinolines as nonsteroidal aromatase inhibitors” (J Med Chem, 2013)
Activity calls are given as the source filed them. No cut-off for these calls is given here.

What was measured:
Aromatase [1] = target: T1, Aromatase (Homo sapiens, UniProt P11511); assay: Inhibition of CYP19 in human H295R cells using [1beta-3H(N)]-androst-4-ene-3,17-dione at 10 uM after 24 hrs by tritiated water release assay; assay type: cell-based
T1 sequence (P11511 whole entry): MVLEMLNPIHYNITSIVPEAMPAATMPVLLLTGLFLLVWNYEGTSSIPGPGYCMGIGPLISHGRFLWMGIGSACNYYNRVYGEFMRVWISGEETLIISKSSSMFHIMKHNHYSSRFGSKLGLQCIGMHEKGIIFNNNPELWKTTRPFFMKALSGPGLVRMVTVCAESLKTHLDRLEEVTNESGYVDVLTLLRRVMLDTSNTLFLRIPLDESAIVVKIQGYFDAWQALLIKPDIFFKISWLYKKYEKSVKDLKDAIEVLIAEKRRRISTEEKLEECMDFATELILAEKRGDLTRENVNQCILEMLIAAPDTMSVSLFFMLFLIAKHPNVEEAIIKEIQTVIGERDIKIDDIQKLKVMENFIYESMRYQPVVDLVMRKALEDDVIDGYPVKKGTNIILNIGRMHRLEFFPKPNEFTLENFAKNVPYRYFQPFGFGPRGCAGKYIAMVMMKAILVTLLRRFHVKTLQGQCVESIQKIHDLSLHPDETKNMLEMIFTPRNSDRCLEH
Summary of the method: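 Cells were then incubated 2 h with 0.5 µM [1β-3H(N)]-androst-4-ene-3,17-dione. Read-out is tritiated water release, expressed as % of untreated cells. Means ± SEM of two independent experiments, each in triplicate.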

Aromatase [2] = target: T1, Aromatase; assay: Inhibition of aromatase (unknown origin) using 7-methoxy-4-trifluoromethylcoumarin as substrate after 30 mins by fluorimetric analysis
Summary of the method: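 Recombinant CYP19 from a high-throughput screening kit, with 7-methoxy-4-trifluoromethylcoumarin as substrate. Enzyme/substrate mix was then added for 30 min at 37 °C before stop reagent. Fluorescence read at λex 410 / λem 530 nm. IC50 given as mean ± SEM of three independent experiments run in duplicate.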

[3] = Growth inhibition of non-estrogen-sensitive human SEM cells after 72 hrs by MTT assay; assay type: functional
Summary of the method: (§1)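 Cells were seeded at 8x10^3 per well and left 18 h at 37 °C, 5% CO2, then exposed 72 h to compound at several concentrations from 10 mM DMSO stocks (final DMSO ≤0.25%). Jurkat, RS4;11 and SEM were grown in RPMI-1640; H295R in DMEM-F12 with 2% FBS plus insulin-transferrin-selenium. Viability read by MTT.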

MCF7 [4] = assay: Growth inhibition of estrogen-sensitive human MCF7 cells after 72 hrs by MTT assay; assay type: functional; details: MCF7, 72 h; summary of the method: as §1
HT-29 = assay: Growth inhibition of non-estrogen-sensitive human HT-29 cells after 72 hrs by MTT assay; assay type: functional; details: HT-29, 72 h; summary of the method: as §1
Aromatase [5] = target: T1, Aromatase; assay: Inhibition of aromatase in human H295R cells using [1beta-3H(N)]-androst-4-ene-3,17-dione as substrate assessed as residual activity at 1 uM after 24 hrs by tritiated water release assay
Aromatase [6] = target: T1, Aromatase; assay: Activation of aromatase in human H295R cells using [1beta-3H(N)]-androst-4-ene-3,17-dione as substrate at 0.1 uM after 24 hrs by tritiated water release assay
OVCAR-3 = assay: Growth inhibition of estrogen-sensitive human OVCAR3 cells after 72 hrs by MTT assay; assay type: functional; details: OVCAR-3, 72 h; summary of the method: as §1
HeLa [7] = assay: Growth inhibition of non-estrogen-sensitive human HeLa cells after 72 hrs by MTT assay; assay type: functional; summary of the method: as §1
[8] = Growth inhibition of non-estrogen-sensitive human RS4:11 cells after 72 hrs by MTT assay; assay type: functional; details: RS4-11, 72 h; summary of the method: as §1
[9] = target: T2, Steroid 17-alpha-hydroxylase/17,20 lyase (Homo sapiens, UniProt P05093); assay: Inhibition of human CYP17 expressed in Escherichia coli using progesterone as substrate NADPH as cofactor
T2 sequence (P05093 whole entry): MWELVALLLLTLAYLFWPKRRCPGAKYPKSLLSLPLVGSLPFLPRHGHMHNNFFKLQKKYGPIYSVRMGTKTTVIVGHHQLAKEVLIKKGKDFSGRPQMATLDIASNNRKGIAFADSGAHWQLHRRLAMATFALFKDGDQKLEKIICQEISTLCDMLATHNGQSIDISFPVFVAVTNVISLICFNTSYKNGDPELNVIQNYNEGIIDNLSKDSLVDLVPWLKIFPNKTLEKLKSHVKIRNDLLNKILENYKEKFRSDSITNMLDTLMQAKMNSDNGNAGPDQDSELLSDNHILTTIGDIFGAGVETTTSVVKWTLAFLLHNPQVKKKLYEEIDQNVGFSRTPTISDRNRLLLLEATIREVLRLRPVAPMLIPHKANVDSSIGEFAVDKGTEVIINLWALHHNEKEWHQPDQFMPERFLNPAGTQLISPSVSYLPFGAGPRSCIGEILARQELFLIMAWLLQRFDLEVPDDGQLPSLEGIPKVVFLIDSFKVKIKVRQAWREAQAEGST
Summary of the method: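 Cell-free assay using the 50000g sediment of E. coli coexpressing human CYP17 and cytochrome P450 reductase, with progesterone substrate and NADPH cofactor. IC50 given as mean ± SEM of three independent experiments run in duplicate.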

Jurkat = assay: Growth inhibition of non-estrogen-sensitive human Jurkat cells after 72 hrs by MTT assay; assay type: functional; summary of the method: as §1
IGROV-1 = assay: Growth inhibition of estrogen-sensitive human IGROV1 cells after 72 hrs by MTT assay; assay type: functional; details: IGROV-1, 72 h; summary of the method: as §1
[10] = target: T3, Cytochrome P450 11B1, mitochondrial (Homo sapiens, UniProt P15538); assay: Inhibition of human CYP11B1 using [1,2-3H]-11-deoxycorticosterone as substrate
T3 sequence (P15538 whole entry): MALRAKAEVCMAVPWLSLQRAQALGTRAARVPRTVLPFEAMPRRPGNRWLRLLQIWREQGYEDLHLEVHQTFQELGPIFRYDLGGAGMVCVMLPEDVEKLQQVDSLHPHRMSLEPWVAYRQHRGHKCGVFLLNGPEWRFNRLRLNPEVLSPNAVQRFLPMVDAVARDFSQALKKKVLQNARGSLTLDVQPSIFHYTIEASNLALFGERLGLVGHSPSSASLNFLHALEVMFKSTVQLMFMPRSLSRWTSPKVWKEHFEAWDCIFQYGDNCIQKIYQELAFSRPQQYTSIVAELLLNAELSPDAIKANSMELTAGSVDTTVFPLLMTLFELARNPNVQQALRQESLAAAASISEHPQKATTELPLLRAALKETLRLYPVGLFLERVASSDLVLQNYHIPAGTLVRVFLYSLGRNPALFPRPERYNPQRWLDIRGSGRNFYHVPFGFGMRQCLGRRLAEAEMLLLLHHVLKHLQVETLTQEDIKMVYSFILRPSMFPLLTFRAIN
Summary of the method: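 Hamster fibroblast V79MZh cells expressing human CYP11B1 were incubated with [1,2-3H]-11-deoxycorticosterone substrate and inhibitor at several concentrations. IC50 given as mean ± SEM of three independent experiments run in duplicate.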

NCI-H295R = assay: Growth inhibition of estrogen-sensitive human NCI-H295R cells after 72 hrs by MTT assay; assay type: functional; summary of the method: as §1
MCF7 [11] = assay: Cell cycle arrest in estrogen-sensitive human MCF7 cells assessed as decrease of accumulation at G1 and S phase at 6 to 50 uM after 24 hrs using propidium iodide staining by flow cytometry; assay type: functional, cell-based
HeLa [12] = assay: Cell cycle arrest in non-estrogen-sensitive human HeLa cells assessed as increase of accumulation at G2/M phase at 6 to 50 uM after 24 hrs using propidium iodide staining by flow cytometry; assay type: functional, cell-based
HeLa [13] = assay: Cell cycle arrest in non-estrogen-sensitive human HeLa cells assessed as decrease of accumulation at G1 and S phase at 6 to 50 uM after 24 hrs using propidium iodide staining by flow cytometry; assay type: functional, cell-based
MCF7 [14] = assay: Cell cycle arrest in estrogen-sensitive human MCF7 cells assessed as increase of accumulation at G2/M phase at 6 to 50 uM after 24 hrs using propidium iodide staining by flow cytometry; assay type: functional, cell-based
Aromatase [15] = target: T1, Aromatase; assay: Inhibition of aromatase in human H295R cells using [1beta-3H(N)]-androst-4-ene-3,17-dione as substrate assessed as residual activity at 10 uM after 24 hrs by tritiated water release assay
MCF7 [16] = assay: Cell cycle arrest in estrogen-sensitive human MCF7 cells assessed as decrease of accumulation at S phase at 6 to 50 uM after 24 hrs using propidium iodide staining by flow cytometry; assay type: functional, cell-based
HeLa [17] = assay: Cell cycle arrest in non-estrogen-sensitive human HeLa cells at 6 to 50 uM after 24 hrs using propidium iodide staining by flow cytometry; assay type: functional, cell-based
MCF7 [18] = assay: Cell cycle arrest in estrogen-sensitive human MCF7 cells assessed as increase of accumulation at G1 phase after 24 hrs using propidium iodide staining by flow cytometry; assay type: functional, cell-based

SMILES	inhibition (INH) (Aromatase [1])	IC50 (Aromatase [2])	GI50 [3]	GI50 (MCF7 [4])	GI50 (HT-29)	also measured
CCOC(=O)c1cc(C)nc2c1ccc1[nH]ccc12	Not Active	> 10 µM				
Cc1cc(CO)c2ccc3[nH]ccc3c2n1	Not Active	4.15 µM	16.2 µM	5.7 µM		
CCn1ccc2c3nc(-c4ccccc4)cc(CO)c3ccc21	Not Active	> 10 µM				
CCOC(=O)c1cc(-c2ccccc2)nc2c1ccc1[nH]ccc12	Active	> 10 µM			17.2 µM	
CCn1ccc2c3c(C(=O)O)cc(-c4ccccc4)nc3ccc21	Not Active	1.47 µM				
COc1ccc(-c2cc(C(=O)O)c3ccc4[nH]ccc4c3n2)cc1	Not Active	> 10 µM				activity at 1 µM (Aromatase [5]): 10.6%
Cc1cc(C(=O)O)c2ccc3[nH]ccc3c2n1	Not Active	> 10 µM				Activity (Aromatase [6]): Active
COc1ccc(-c2cc(Cn3cncn3)c3ccc4[nH]ccc4c3n2)cc1	Not Active	> 10 µM	28.4 µM	> 100 µM	> 100 µM	GI50 (OVCAR-3): 50.6 µM; GI50 (HeLa [7]): > 100 µM; GI50 [8]: 43.8 µM; IC50 [9]: > 5 µM; GI50 (Jurkat): 39.5 µM; GI50 (IGROV-1): 82 µM; Activity (Aromatase [6]): Active; IC50 [10]: > 5 µM; GI50 (NCI-H295R): > 100 µM
CCn1ccc2c3c(Cn4cncn4)cc(-c4ccccc4)nc3ccc21		0.0133 µM	5.5 µM	23 µM	29.5 µM	Activity (MCF7 [11]): Active; GI50 (OVCAR-3): 13.6 µM; Activity (HeLa [12]): Active; Activity (HeLa [13]): Active; GI50 (HeLa [7]): 59.8 µM; Activity (MCF7 [14]): Active; GI50 [8]: 2.7 µM; IC50 [9]: > 5 µM; GI50 (Jurkat): 65.8 µM; GI50 (IGROV-1): 54.3 µM; activity at 10 µM (Aromatase [15]): 50.9%; IC50 [10]: 1.48 µM; GI50 (NCI-H295R): 75.3 µM
CCOC(=O)c1cc(-c2ccc(OC)cc2)nc2c1ccc1[nH]ccc12	Active	> 10 µM			1.9 µM	
COc1cccc(-c2cc(=O)c3ccc4[nH]ccc4c3[nH]2)c1		0.59 µM	35 µM	0.81 µM	17.7 µM	GI50 (OVCAR-3): 0.39 µM; GI50 (HeLa [7]): 38.4 µM; GI50 [8]: 25 µM; GI50 (Jurkat): 21.2 µM; GI50 (IGROV-1): 0.92 µM; GI50 (NCI-H295R): 0.7 µM
c1ccc(-c2cc(Cn3ccnc3)c3ccc4[nH]ccc4c3n2)cc1	Not Active	0.0114 µM	17 µM	23.3 µM	13.5 µM	Activity (MCF7 [16]): Active; GI50 (OVCAR-3): 16.9 µM; GI50 (HeLa [7]): 21.2 µM; GI50 [8]: 29.6 µM; Activity (HeLa [17]): inactive; IC50 [9]: 0.919 µM; GI50 (Jurkat): 27 µM; Activity (MCF7 [18]): Dose-dependent effect; GI50 (IGROV-1): 23.6 µM; Activity (Aromatase [6]): Active; IC50 [10]: 0.23 µM; GI50 (NCI-H295R): 36.5 µM
CCOC(=O)c1cc(-c2ccccc2)nc2c1ccc1c2ccn1CC	Not Active	> 10 µM	13 µM	18.5 µM	4.3 µM	
CCOC(=O)c1cc(-c2ccccc2)nc2ccc3c(ccn3CC)c12	Not Active	> 10 µM				
